Assay results as given in paper PMC4968691 (Inorganic chemistry, 2012).
One block for each compound: values may come before it.

Tests used:
[1] = ^67Ga/^111In mouse serum competition; type: in vitro ADME; conditions: mouse blood serum
Procedure, shortened: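 Test chelator (0.3 mg/mL) was labelled with 67Ga (NaOAc 10 mM, pH 4) or 111In (pH 5) for 10 min at ambient temperature. Complex was added to thawed mouse serum plus PBS in triplicate and held at ambient temperature. Sampling was at 15 min, 1 h and 2 h (67Ga) and 1 and 24 h (111In). Aliquots were diluted to 2.5 mL PBS, counted and loaded on PD-10. The 3.5 mL PBS eluate, holding protein-bound activity, was counted against pre-load activity.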

[2] = ^177Lu/^64Cu human blood serum competition; type: in vitro ADME
Procedure, shortened: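 Test chelator was labelled with 177Lu or 64Cu in 10 mM NaOAc pH 5.0 for 10 min at ambient temperature. Thawed human serum (750 µL), 300 µL complex and 450 µL PBS were run in triplicate at 37 °C and 550 rpm. Sampling was at 1.5/24 h (177Lu) and 1/20 h (64Cu). Aliquots were PBS-diluted, counted and passed through PD-10 size exclusion, and the PBS eluate was counted as serum-bound. Result is % chelate-bound.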

[3] = ^64Cu biodistribution in healthy nude athymic mice; type: in vivo, mouse; conditions: n = 4
Procedure, shortened: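 Healthy nude athymic mice received the HPLC-purified 64Cu complex by tail vein: ~30 µCi (~3 µg) in 200 µL of 2:1 saline:PBS, pH 7. Mice were killed by CO2 at 15 min, 1, 4 and 24 h (n = 4). Organs were rinsed, air-dried 5 min, weighed and gamma-counted. Counts were background- and decay-corrected, calibrated against 64Cu standards and expressed as %ID/g.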

[4] = 24 h, with both ^177Lu and ^111In; cited from earlier work

SMILES: O=C([O-])CN(CCN(CC(=O)[O-])CC(=O)[O-])CCN(CC(=O)[O-])CC(=O)[O-].[111In+3].[H+].[H+] [[^111In(DTPA)]^2−]
medium-term stability (% chelator-bound radiometal) ([1]; 1 h, 25 °C, n = 3): 87 (±2) %
long-term stability (% chelator-bound radiometal) ([1]; 24 h, 25 °C, ^111In, n = 3): 88 (±2) %

SMILES: O=C(O)CN(CCN(CC(=O)O)Cc1cccc(C(=O)O)n1)Cc1cccc(C(=O)O)n1 [H4octapa]
stable in serum [4]: > 85%
transchelated by serum proteins [4]: < 15%

Now from value to compound:

^111In transchelated by serum proteins ([1]; 24 h, ^111In complex): 35%
^64Cu transchelated to serum proteins ([2]; 20 h, 37 °C): 2%
^177Lu transchelated by serum proteins ([2]; 24 h, ^177Lu complex): 54%
organ uptake, heart ([3]; 4 h post i.v. injection): 3.8 % ID/g
organ uptake, heart ([3]; 24 h post i.v. injection): 3.4 % ID/g
SMILES: O=C(O)c1cccc(CN(CCN(Cc2cn(Cc3ccccc3)nn2)Cc2cccc(C(=O)O)n2)Cc2cn(Cc3ccccc3)nn2)n1 [H2azapa, N,N′-[1-Benzyl-1,2,3-triazole-4-yl]methyl-N,N′-[6-(carboxy)-pyridin-2-yl]-1,2-diaminoethane]

long-term stability (% chelator-bound radiometal) ([2]; 20 h, 37 °C, 550 rpm, ^64Cu, n = 3): 74%
SMILES: O=C(O)CN1CCN(CC(=O)O)CCN(CC(=O)O)CCN(CC(=O)O)CC1 [DOTA, 1,4,7,10-tetraazacyclododecane-1,4,7,10-tetraacetic acid]

medium-term stability (% chelator-bound radiometal) ([2]; 1.5 h, 37 °C, 550 rpm, ^177Lu, n = 3): 87.7 (±0.7) %
long-term stability (% chelator-bound radiometal) ([2]; 24 h, 37 °C, 550 rpm, ^177Lu, n = 3): 87 (±2) %
SMILES: O=C([O-])CN1CCN(CC(=O)[O-])CCN(CC(=O)[O-])CCN(CC(=O)[O-])CC1.[177Lu+3].[H+] [[^177Lu(DOTA)]^−]
